Test [1] has as its system Mus musculus. The experiment in a line: Incidence of disease(mouse type II collagen arthritis) was scored as the percentage of animals within each experimental group that exhibited joint or limb inflammation on day 30 at intraperitoneal of dose 18 mg/kg. In kind it is functional. In short, it runs like this:
(§1)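 DBA/1 mice were immunized with bovine type II collagen (modified Courtenay method), with a collagen booster on day 21. Compounds were given ip starting 2 days before the first collagen challenge and every 2 days thereafter. Incidence was the percentage of animals per group with joint or limb inflammation, scored on days 23, 30, 37 and 44.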

In test [2] the test system is Mus musculus. The experiment in a line: Incidence of disease(mouse type II collagen arthritis) was scored as the percentage of animals within each experimental group that exhibited joint or limb inflammation on day 37 at intraperitoneal of dose 12 mg/kg. In kind it is functional. In short, it runs like this:
as §1

For test [3], the system named is Mus musculus. Kind of test: Incidence of disease(mouse type II collagen arthritis) was scored as the percentage of animals within each experimental group that exhibited joint or limb inflammation on day 37 at intraperitoneal of dose 18 mg/kg. In kind it is functional. The procedure, abridged: as §1
Test [4] relates to Mus musculus. Kind of test: Incidence of disease(mouse type II collagen arthritis) was scored as the percentage of animals within each experimental group that exhibited joint or limb inflammation on day 23 at intraperitoneal dose of 12 mg/kg. It is filed as functional. In short, it runs like this: as §1
For test [5], the system named is Mus musculus. The experiment in a line: Incidence of disease(mouse type II collagen arthritis) was scored as the percentage of animals within each experimental group that exhibited joint or limb inflammation on day 23 at intraperitoneal dose of 18 mg/kg. In kind it is functional. The procedure, abridged:
as §1

The test system of test [6] is Mus musculus. Kind of test: Incidence of disease(mouse type II collagen arthritis) was scored as the percentage of animals within each experimental group that exhibited joint or limb inflammation on day 30 at intraperitoneal of dose 12 mg/kg. In kind it is functional. The procedure, abridged: as §1
The test system of test [7] is Mus musculus. Kind of test: Tested for antiinflammatory activity on mouse type II collagen arthritis as Paw swelling* of all animals in each group on 30 at intraperitoneal dose of 18 mg/kg. It is filed as functional. In short, it runs like this:
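DBA/1 mice were challenged with bovine type II collagen and boosted on day 21. Dosing was ip from 2 days before the initial challenge, then every 2 days, with eight animals per dose. Hind paw dimensions (mm) were measured for both limbs of all animals and given as mean ± SD. Untreated controls were pooled from four experiments (48 animals).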

Test [8] deals with Mus musculus. Kind of test: Tested for antiinflammatory activity on mouse type II collagen arthritis as Paw swelling* of all animals in each group on day 44 at intraperitoneal dose of 12 mg/kg. In kind it is functional. In short, it runs like this:
(§2)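 DBA/1 mice immunized with bovine type II collagen (Courtenay method, modified), antigen booster at day 21. Compounds given ip from 2 days before the first collagen challenge, then every 2 days. Hind paw dimensions (mm) measured for both limbs of all animals, expressed as mean ± SD. Eight mice per dose; untreated controls pooled from four experiments (48 animals).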

Test [9] concerns Mus musculus. The experiment in a line: Tested for antiinflammatory activity on mouse type II collagen arthritis as Paw swelling* of all animals in each group on day 44 at intraperitoneal dose of 18 mg/kg. In kind it is functional. In short, it runs like this:
as §2

The subject of test [10] is Mus musculus. Kind of test: Tested for antiinflammatory activity on mouse type II collagen arthritis as Paw swelling* of all animals in each group on day 30 at intraperitoneal dose of 12 mg/kg. In kind it is functional. In short, it runs like this:
as §2

Test [11] has as its system Mus musculus. The experiment in a line: Tested for antiinflammatory activity on mouse type II collagen arthritis as Paw swelling* of all animals in each group on day 23 at intraperitoneal dose of 12 mg/kg. In kind it is functional. In short, it runs like this:
as §2

The test system of test [12] is Mus musculus. Kind of test: Tested for antiinflammatory activity on mouse type II collagen arthritis as Paw swelling* of all animals in each group on day 23 at intraperitoneal dose of 18 mg/kg. In kind it is functional. The procedure, abridged: as §2
Test [13] deals with Mus musculus. The experiment in a line: Incidence of disease(mouse type II collagen arthritis) was scored as the percentage of animals within each experimental group that exhibited joint or limb inflammation on day 44 at intraperitoneal of dose 12 mg/kg. In kind it is functional. The procedure, abridged: as §1
For test [14], the system named is Mus musculus. The experiment in a line: Incidence of disease(mouse type II collagen arthritis) was scored as the percentage of animals within each experimental group that exhibited joint or limb inflammation on day 44 at intraperitoneal of dose 18 mg/kg. In kind it is functional. In short, it runs like this:
as §1

Test [15] concerns Mus musculus. Kind of test: Tested for antiinflammatory activity on mouse type II collagen arthritis as Paw swelling* of all animals in each group on day 37 at intraperitoneal dose of 12 mg/kg. In kind it is functional. The procedure, abridged: as §2
In test [16] the test system is Mus musculus. Kind of test: Tested for antiinflammatory activity on mouse type II collagen arthritis as Paw swelling* of all animals in each group on day 37 at intraperitoneal dose of 18 mg/kg. In kind it is functional. In short, it runs like this: as §2
A short description of test [17]: Concentration required to inhibit the growth of chang liver cells. The note with it: Homo sapiens. It is filed as functional.
Another test concerns L1210. Kind of test: Concentration required to inhibit the growth of L1210 cells. It is filed as functional, cell-based. Particulars: Mus musculus.
In test [18] the test system is Mus musculus. The experiment in a line: Incidence of disease(mouse type II collagen arthritis) was scored as the percentage of animals within each experimental group that exhibited joint or limb inflammation on day 30 at intraperitoneal of dose 15 mg/kg. In kind it is functional. The procedure, abridged: as §1
The subject of test [19] is Mus musculus. Kind of test: Incidence of disease(mouse type II collagen arthritis) was scored as the percentage of animals within each experimental group that exhibited joint or limb inflammation on day 30 at intraperitoneal of dose 9 mg/kg. It is filed as functional. The procedure, abridged: as §1
Test [20] has as its system Mus musculus. Kind of test: Incidence of disease(mouse type II collagen arthritis) was scored as the percentage of animals within each experimental group that exhibited joint or limb inflammation on day 37 at intraperitoneal of dose 15 mg/kg. It is filed as functional. The procedure, abridged: as §1
Test [21] deals with Mus musculus. The experiment in a line: Incidence of disease(mouse type II collagen arthritis) was scored as the percentage of animals within each experimental group that exhibited joint or limb inflammation on day 23 at intraperitoneal dose of 15 mg/kg. In kind it is functional. In short, it runs like this:
as §1

For test [22], the system named is Mus musculus. The experiment in a line: Incidence of disease(mouse type II collagen arthritis) was scored as the percentage of animals within each experimental group that exhibited joint or limb inflammation on day 23 at intraperitoneal dose of 9 mg/kg. It is filed as functional. The procedure, abridged:
as §1

The test system of test [23] is Mus musculus. The experiment in a line: Incidence of disease(mouse type II collagen arthritis) was scored as the percentage of animals within each experimental group that exhibited joint or limb inflammation on day 44 at intraperitoneal of dose 9 mg/kg. It is filed as functional. In short, it runs like this: as §1
The test system of test [24] is Mus musculus. The experiment in a line: Tested for antiinflammatory activity on mouse type II collagen arthritis as Paw swelling* of all animals in each group on day 37 at intraperitoneal dose of 9 mg/kg. In kind it is functional. The procedure, abridged: as §2
The test system of test [25] is Mus musculus. Kind of test: Tested for antiinflammatory activity on mouse type II collagen arthritis as Paw swelling* of all animals in each group on day 44 at intraperitoneal dose of 15 mg/kg. In kind it is functional. In short, it runs like this:
as §2

In test [26] the test system is Mus musculus. Kind of test: Tested for antiinflammatory activity on mouse type II collagen arthritis as Paw swelling* of all animals in each group on day 23 at intraperitoneal dose of 9 mg/kg. It is filed as functional. The procedure, abridged:
as §2

For test [27], the system named is Mus musculus. Kind of test: Tested for antiinflammatory activity on mouse type II collagen arthritis as Paw swelling* of all animals in each group on day 30 at intraperitoneal dose of 15 mg/kg. In kind it is functional. In short, it runs like this:
as §2

For test [28], the system named is Mus musculus. The experiment in a line: Tested for antiinflammatory activity on mouse type II collagen arthritis as Paw swelling* of all animals in each group on day 23 at intraperitoneal dose of 15 mg/kg. It is filed as functional. In short, it runs like this: as §2
Test [29] has as its system Mus musculus. Kind of test: Incidence of disease(mouse type II collagen arthritis) was scored as the percentage of animals within each experimental group that exhibited joint or limb inflammation on day 37 at intraperitoneal of dose 9 mg/kg. In kind it is functional. The procedure, abridged: as §1
Test [30] has as its system Mus musculus. The experiment in a line: Incidence of disease(mouse type II collagen arthritis) was scored as the percentage of animals within each experimental group that exhibited joint or limb inflammation on day 44 at intraperitoneal of dose 15 mg/kg. It is filed as functional. In short, it runs like this: as §1
For test [31], the system named is Mus musculus. The experiment in a line: Tested for antiinflammatory activity on mouse type II collagen arthritis as Paw swelling* of all animals in each group on day 44 at intraperitoneal dose of 9 mg/kg. In kind it is functional. In short, it runs like this: as §2
Test [32] deals with Mus musculus. Kind of test: Tested for antiinflammatory activity on mouse type II collagen arthritis as Paw swelling* of all animals in each group on day 30 at intraperitoneal dose of 9 mg/kg. In kind it is functional. In short, it runs like this:
as §2

Test [33] relates to Mus musculus. Kind of test: Tested for antiinflammatory activity on mouse type II collagen arthritis as Paw swelling* of all animals in each group on day 37 at intraperitoneal dose of 15 mg/kg. In kind it is functional. The procedure, abridged:
as §2

From ChEMBL document CHEMBL1129929, “Analogues of methotrexate in rheumatoid arthritis. 1. Effects of 10-deazaaminopterin analogues on type II collagen-induced arthritis in mice” (J Med Chem, 1997) come the findings set out here.

pIC50: −log10 of the molar value.

As for `CCC(Cc1cnc2nc(N)nc(N)c2n1)c1ccc(C(=O)N[C@@H](CCC(=O)O)C(=O)O)cc1` (some centres not stated) [EDATREXATE], the Animals with Mus musculus [1] is 0%; in the test on Mus musculus [2], 38%; in the test with Mus musculus [3], 12%; in the test on Mus musculus [4], 25%; with Mus musculus [5], 12%; in the test with Mus musculus [6], 25%. In addition, the Animals with Mus musculus [13] is on record as 50%; in the test with Mus musculus [14], 12%. The Paw swelling with Mus musculus [7] came out at 2.24 mm; with Mus musculus [8], 2.32 mm; in the test with Mus musculus [9] it was 2.18 mm; in the test with Mus musculus [10] it was 2.28 mm; with Mus musculus [11], 2.26 mm; in the test on Mus musculus [12], 2.18 mm. In addition, the Paw swelling with Mus musculus [15] came out at 2.34 mm; in the test on Mus musculus [16], 2.19 mm.

Turning to `Nc1nc(N)c2nc(CCc3ccc(C(=O)N[C@@H](CCC(=O)O)C(=O)O)cc3)cnc2n1`, the pIC50 in [17] is 7.01; in the test with L1210, 8.43. The Animals was found to be 38% with Mus musculus [18]; 38% in the test on Mus musculus [19]; 50% in the test with Mus musculus [2]; 50% in the test on Mus musculus [20]; 12% in the test with Mus musculus [4]; 0% in the test with Mus musculus [21]. Also, the Animals in the test with Mus musculus [22] came out at 25%; with Mus musculus [6], 50%; with Mus musculus [23] it was 50%; in the test on Mus musculus [29], 38%; with Mus musculus [13], 62%; with Mus musculus [30], 38%. Besides, the Paw swelling in the test on Mus musculus [24] is 2.28 mm; with Mus musculus [8] it was 2.33 mm; in the test with Mus musculus [25] it was 2.3 mm; with Mus musculus [26], 2.19 mm; in the test with Mus musculus [10], 2.36 mm; in the test on Mus musculus [27], 2.31 mm. Further, the Paw swelling is 2.21 mm in the test with Mus musculus [11]; 2.2 mm in the test on Mus musculus [28]; 2.32 mm with Mus musculus [31]; 2.32 mm in the test with Mus musculus [32]; 2.31 mm with Mus musculus [15]; 2.29 mm with Mus musculus [33].
